# Screens (PubChem BioAssay)
# Most compounds without a hit are left out; they make up all but 4.4% or so of the library.
# HSF1 activator: increases HSF-1 driven luciferase reporter signal | NIH3T3-HGL HSF-1 luciferase reporter, MG132, 8 h; 100% = twice DMSO control signal | activation, % at 9 µM | actives 1.7% (n = 300,000) | AID 504408;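 active = mean replicate activation of at least 50% with a set share of replicates each reaching 50%; inconclusive = only one of those two conditions met; inactive = mean below 50% and too few replicates reaching it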
# Calb FLC: affects C. albicans growth with fluconazole; C. albicans CaCi-2 + fluconazole, Alamar Blue growth, 48 h; actives 0.57% (n = 300,000); growth inhibition, % (no concentration beside the values); AID 1979;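 active = growth inhibition above about 58% in most replicates, limit read from the data, passing the limit was not always enough; inconclusive = exactly half the replicates above a set limit; inactive = most replicates below a set limit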;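 also: all wells also contain fluconazole at 8 µg/ml as a sub-toxic cotreatment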
# HIF act: HIF pathway transcriptional activation. U2OS HRE-luciferase reporter, luminescence; normalized: DMSO 0%, desferrioxamine 100%. activation, % at 7.5 µM (by protocol). actives 0.32% (n = 300,000). AID 1910;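 active = mean activation of at least 10% of the iron chelator positive control signal, with at least half of replicates also reaching 10%; inconclusive = mean and replicate majority disagree about reaching 10%; inactive = mean and most replicates under 10%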
# T cruzi inh: T. cruzi replication inhibition; T. cruzi beta-gal in NIH3T3, luminescence, 90 h; inhibition, % (no concentration beside the values); actives 1.4% (n = 300,000); AID 1885;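 active = mean inhibition across valid replicates above about 55%, limit read from the data; inconclusive = mean below that limit but half or more replicates reach it; inactive = mean below it, under half of replicates reach it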;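 also: signal also drops with host cell toxicity which is not excluded here; higher percent means less beta-gal luminescence so fewer parasites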
#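 Test system: β-gal T. cruzi (Tulahuen C4) inside NIH/3T3 cells / Quantity: 5,000 cells/well / Measured by: luminescence from GalScreen with 0.05% NP40, read after 60 min / Medium: DMEM plus 2% FBS / Measure: parasite load inhibition, % / Reagent: Tulahuen C4 trypomastigotes, 5000/well / Schedule: co-culture of at least 90 h after 3 h attachment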
# HSF1 inhib: HSF1 inhibition. NIH3T3-HGL HSE-luciferase, MG132-induced, luminescence 8 h; hits give low values. activity change, negative = inhibition, % at 7.5 µM (by protocol). actives 0.77% (n = 300,000). AID 2098;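 active = more than half of replicate wells show activity change below -50%, luminescence cut by over half; inconclusive = some wells, but at most half, below -50%; inactive = no replicate well below -50%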;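 also: luciferase reports HSF-1 transcriptional activity via heat shock element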
# A number is an active result; i = inactive; ? = inconclusive; nt = not tested or not shown.
SMILES,HSF1 activator,Calb FLC,HIF act,T cruzi inh,HSF1 inhib
O=C(NCCS(=O)(=O)N1CCN(c2ccc(F)cc2)CC1)c1ccco1,i,i,i,i,i
Cc1ccc(C)c(/C=C/C(=O)c2ccccc(=O)c2O)c1,?,98,i,58,i
OCC[C@@H]1C[C@@H](O)[C@H](O)[C@@]2(CCCCO2)O1,i,i,i,i,i
COc1ccc(-c2csc3nc(-c4ccccc4OC)oc(=O)c23)cc1,91,nt,i,i,i
O=C(CC1C(=O)N(Cc2ccccc2)C(=S)N1CCN1CCOCC1)Nc1ccc(F)cc1 (stereo not drawn),60.9,i,i,i,i
S=c1nc2c(n[nH]1)c1ccccc1n2CCc1ccccc1,i,i,i,66,i
C/C(=N\NC(=O)c1c(-c2ccccc2Cl)noc1C)c1cccc(NC(=O)C(C)C)c1,i,i,i,i,i
CC(=O)N1CCc2cc(S(=O)(=O)NCCC(=O)Nc3cccc(C)c3)ccc21,i,i,i,i,i
O=C(OCC(=O)c1c[nH]c2ccccc12)c1ccc([N+](=O)[O-])s1,i,i,i,61.4,i
COC(=O)c1ccc(-n2c(C)cc(C(=O)CSc3cccc[n+]3[O-])c2C)cc1,i,i,i,i,i
Cc1cccc(C(=O)OCC(=O)c2ccc3c(c2)OCO3)c1O,66.3,i,i,i,i
CCOC(=O)c1c(N2C(=O)C3C4C=CC(O4)C3C2=O)sc2c1CCCC2 (stereo not drawn),103.7,i,i,i,i
CCCCCC(=O)Nc1cc(S(=O)(=O)N2CCOCC2)ccc1N1CCN(C)CC1,i,i,i,64.3,i
Cc1ccc(C(c2c(C)n(C)n(-c3ccccc3)c2=O)c2c(C)n(C)n(-c3ccccc3)c2=O)s1,i,i,i,i,i
CC(NCC(O)COc1ccccc1)C1COc2ccccc2O1 (stereo not drawn),i,i,i,i,i
O=C(Nc1ccc(C(=O)N2CCCC2)cc1)c1ccc(F)cc1Cl,i,i,i,i,i
Cc1cc(C)c(S(=O)(=O)ON2C(=O)c3ccccc3C2=O)cc1C,62,i,i,i,i
COc1ccc(/C=C2\SC(=S)N(CCC(=O)Nc3cccc(O)c3)C2=O)cc1,92.1,i,i,i,i
Cc1cccnc1NC(=O)CCn1c(=O)oc2ccccc21,i,i,i,i,i
Cc1ccccc1NC(=O)c1cccc(Cn2cc(Br)c([N+](=O)[O-])n2)c1,i,i,i,i,i
Cn1c(=O)oc2cc(S(=O)(=O)NCCC(=O)NC3CCCc4ccccc43)ccc21 (stereo not drawn),i,i,i,i,i
CC(OC(=O)C1CC1)C(=O)Nc1ccc([N+](=O)[O-])cc1Cl (stereo not drawn),i,i,i,i,i
CCc1ccccc1N(CC(=O)N1CCCC1)S(C)(=O)=O,i,i,i,i,-56
COc1cccc(NC(=O)Nc2cccc(C(=O)O)c2)c1,i,i,i,i,i
COc1ccc2[nH]cc(CCNC(=O)CS(=O)(=O)Cc3ccccc3)c2c1,i,i,i,i,i
SMILES,HSF1 activator,Calb FLC,HIF act,T cruzi inh,HSF1 inhib
C(=N\Nc1nc(Nc2ccccc2)nc(N2CCCCC2)n1)/c1ccco1,i,i,i,i,i
Cc1ccc(C(=O)CSc2nnc3c4ccccc4nc(Cc4ccccc4)n23)cc1,i,i,i,i,i
Cc1ccc(OCCC(=O)OCC(=O)Nc2ccc(N3CCOCC3)cc2)cc1,i,i,i,i,-61.1
COC(=O)C1=CN(Cc2ccc(F)cc2)C=C(C(=O)OC)C1c1cc(OC)c(OC)c(OC)c1,i,i,i,i,i
CCOC(=O)C(C)On1c(-c2ccccc2)nc2ccc([N+](=O)[O-])cc21 (stereo not drawn),i,i,i,i,i
CC(C)(C)c1ccc(CN(Cc2ccccc2)C(c2ccccn2)c2nnnn2C(C)(C)C)cc1 (stereo not drawn),i,i,i,61.8,i
Cn1cc([N+](=O)[O-])c(C(=O)Nc2sc3c(c2C#N)CCC3)n1,189.9,i,i,i,i
CCOC(=O)C1CCN(C2CCN(Cc3nc(-c4ccccc4)no3)CC2)CC1,i,i,i,i,i
CC(C)CCNC(=O)c1nn(Cc2ccccc2)c(=O)c2ccccc12,i,i,i,i,i
COc1ccc(C(=O)Nc2ccc(NS(=O)(=O)c3ccccc3)cc2)cc1OC,i,i,i,i,i
Cn1cc(C(=O)N/N=C/C(Br)=C/c2ccccc2)ccc1=O,90,i,i,i,i
FC(F)(F)c1cccc(NC(=S)NNC(=S)Nc2cccc(C(F)(F)F)c2)c1,i,i,i,55,i
Cn1nc(CC(=O)N2CCN(c3ccccc3)CC2)c2ccccc2c1=O,i,i,i,i,i
COc1ccccc1CNC(=O)CS(=O)(=O)Cc1ccccc1,i,i,i,i,i
O=C(NC(=S)Nc1ccc2c(c1)OCCO2)c1ccccc1,i,i,i,i,i
CCOC(=O)c1ccccc1NC(=O)c1ccc2c(SCC(=O)O)c3c(nc2c1)CCCC3,i,i,i,i,-77
CC(C)(C)NC(=O)COC(=O)c1ccccc1NC(=O)c1ccco1,i,i,i,i,i
O=C(Nc1ccc(N2CCCCC2)cc1)c1ccccn1,i,i,i,i,-66.9
S=C(NCc1ccco1)N1CCN(c2ccccc2Cl)CC1,70,i,i,i,i
O=C(N/N=C1\CC(c2ccccc2)Oc2ccccc21)c1ccc(O)cc1 (stereo not drawn),71,i,i,i,i
CCC(C)N(CCNC(=O)c1ccc2c(c1)NC(=O)c1ccccc1S2)C1CCCCC1 (stereo not drawn),i,i,i,i,i
O=c1oc2ccccc2cc1-c1nc(-c2ccccc2)no1,63,i,i,i,i
N#C/C(=C/c1ccc(N2CCCCCC2)o1)c1ccc(Cl)cc1,93,i,i,65,i
CCc1nc(C(N)=O)c2[nH]c(=O)n(-c3ccccc3F)c2n1,i,i,i,i,i
CCOC(=O)c1c(-c2ccc(C)o2)csc1NC(=O)COC(=O)c1cccs1,i,i,i,i,i
SMILES,HSF1 activator,Calb FLC,HIF act,T cruzi inh,HSF1 inhib
CC1CN(C(=O)CCC(=O)NCc2ccc(Cl)cc2)c2ccccc2O1 (stereo not drawn),i,i,i,i,i
Cc1c(C#N)c(NC(=O)CCl)n(Cc2ccccc2)c1C,57.1,96.8,i,?,i
O=C(Cc1sc(Nc2ccccc2)nc1-c1ccccc1)NCc1ccccc1,60,i,i,i,i
O=C(CSCc1ccc(Cl)cc1Cl)Nc1nccs1,i,i,i,i,i
CS(=O)(=O)c1ccc(-c2nnc(NC(=O)c3cccc(N4C(=O)CCC4=O)c3)o2)cc1,i,i,i,i,i
O=C(C1=C[C@H](C2CCCCC2)C[C@H](OCc2ccc(CO)cc2)O1)N1CCN(Cc2ccc3c(c2)OCO3)CC1,i,i,i,57,i
Cc1ccc(C)c(C(=O)C(C)Sc2nc3nn(-c4ccccc4)c(=O)c-3c3n2CCCCC3)c1 (stereo not drawn),i,i,i,i,i
Cc1nc2ccc(N)cc2c(=O)n1Cc1ccc(Cl)cc1,i,i,i,i,i
CCOC(=O)C1(CCOc2ccccc2)CCN(Cc2cnc(C)s2)CC1,i,i,i,i,i
COc1ccc(Nc2cc(C)nc3ccc(OC)cc23)cc1,i,i,i,i,i
O=C(COC(=O)C1CCN(S(=O)(=O)c2ccc3c(c2)OCCO3)CC1)Nc1cccc2ccccc12,i,i,i,i,i
COc1ccc(-n2nc([N+](=O)[O-])c(=NCCc3ccc(Cl)cc3)n2O)cc1,i,i,i,67,i
Fc1ccccc1Cc1noc(CN2CCN(Cc3ccc4c(c3)OCO4)CC2)n1,i,i,i,59.9,i
